Paper PMC3240942 (Molecular cell, 2011)
Where no end group is shown, it is not given here.

Columns and labels:
[1] = tested on: deacetylase core; test: GST pull-down of deacetylase core with GST-LZ or GST-ESA; type: binding, mouse; conditions: GST pull-down, GST-LZ vs GST-ESA
In short: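 His-tagged deacetylase core (a.a. 184-510) incubated with GST, GST-ESA or GST-LZ (DBC1 LZ, a.a. 243-264), 2 μg of each. Unbound protein washed off on micro-spin columns with PBS/1% Triton X-100/200 mM NaCl. Elution in SDS buffer with β-ME at 95 °C for 10 min; 4–12% gradient SDS-PAGE and Western blot for bound core and GST fusions.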

[2] = biological target: T1, Sirt1 (Mus musculus, UniProt Q923E4); test: Sirt1 deacetylase activity in presence of GST-LZ; type: biochemical; conditions: compared to GST alone, Figure S3B
T1 sequence (Q923E4 1-737): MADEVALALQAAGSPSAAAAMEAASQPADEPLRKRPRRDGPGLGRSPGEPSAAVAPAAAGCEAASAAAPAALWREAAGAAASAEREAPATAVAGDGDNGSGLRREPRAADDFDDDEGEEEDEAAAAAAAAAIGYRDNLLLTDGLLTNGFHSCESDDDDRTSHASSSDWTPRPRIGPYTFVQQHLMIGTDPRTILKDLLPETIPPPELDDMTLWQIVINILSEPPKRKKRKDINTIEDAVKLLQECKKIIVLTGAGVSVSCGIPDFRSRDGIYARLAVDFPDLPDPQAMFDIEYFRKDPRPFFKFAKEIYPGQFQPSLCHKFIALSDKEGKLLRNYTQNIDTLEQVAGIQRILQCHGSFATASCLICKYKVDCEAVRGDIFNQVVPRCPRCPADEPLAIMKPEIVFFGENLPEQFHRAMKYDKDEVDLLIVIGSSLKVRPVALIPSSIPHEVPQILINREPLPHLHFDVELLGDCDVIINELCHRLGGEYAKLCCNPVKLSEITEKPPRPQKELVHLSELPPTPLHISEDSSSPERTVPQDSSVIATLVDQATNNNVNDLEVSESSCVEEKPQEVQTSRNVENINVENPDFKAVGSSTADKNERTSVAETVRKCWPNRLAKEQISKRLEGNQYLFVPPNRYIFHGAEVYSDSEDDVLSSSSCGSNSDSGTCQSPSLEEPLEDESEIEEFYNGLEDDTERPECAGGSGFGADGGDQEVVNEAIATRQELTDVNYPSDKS

[3] = tested on: ESA-deacetylase core interaction; test: Competition of the ESA-deacetylase core interaction; type: binding, mouse; conditions: competing GPDR-ESA peptide (Figure S2E) or 2 μg GST-LZ (N=5)
In short: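 Biotinylated ESA peptide (100 μl at 300 nmole/ml) bound to 1 ml streptavidin agarose for 1 hr at room temperature, washed with PBS, and resuspended in PBS/1% Triton X-100 with protease inhibitors. 30 μl beads incubated 2 hrs at room temperature with deacetylase core and competitor. Biotin-only beads as negative control. Bound core quantified by immunoblot, N=5, mean ± s.e.m.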

[4] = tested on: [3H]Ac-histone H4; test: [3H]Ac-histone H4 deacetylation, O-[3H]acetyl-ADP-ribose scintillation counting; type: biochemical; conditions: [3H]Ac-histone H4 substrate; N=4; "almost"
In short: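 WT or mutant recombinant Sirt1 (including ΔESA, G644P, D650R, G644P/D650R) was reacted with [3H]acetyl-histone H4. Activity was quantified by scintillation counting of released O-[3H]acetyl-ADP-ribose. N=4; mean ± s.e.m.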

[5] = tested on: Lys 382 acetylated-p53 (Ac-p53); test: Deacetylation of Lys 382 acetylated-p53 by recombinant WT/mutant Sirt1; type: biochemical, mouse Sirt1; conditions: recombinant Sirt1 2 μg, acetylated GST-p53 0.2 μg, 0.5 mM NAD+, pH 7.0, 37 °C; immunoblot
In short: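 Recombinant His-tagged WT or C-terminally truncated/point-mutant mouse Sirt1 (2 μg) incubated with acetylated GST-p53 (0.2 μg) and 0.5 mM NAD+ in 50 mM HEPES pH 7.0, 1 mM DTT, 10 mM MgCl2, 200 mM NaCl plus protease/phosphatase inhibitors. Reactions ran at 37 °C for indicated times and were stopped with SDS sample buffer. Read-out: immunoblot with acetyl-K382 p53 antibody; loading checked by Coomassie, Ponceau S or Western blot.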

[6] = tested on: Sirt6; test: Fluorometric Sirt6 deacetylase assay; type: biochemical; conditions: 150 μM peptide, CycLex SIRT6 fluorometric kit; N=4
In short: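 His-tagged Sirt6 was assayed with the CycLex SIRT6 fluorometric kit. Kit buffer was replaced by 50 mM HEPES pH 7.0, 1 mM DTT, 10 mM MgCl2, 200 mM NaCl plus protease/phosphatase inhibitors. WT or GPDR-mutant ESA peptide (150 μM) or no peptide was present. N=4; mean ± s.e.m.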

[7] = biological target: T1, Sirt1; test: Sirt1 deacetylase activity against Ac-p53, peptide added in trans; type: biochemical; conditions: Figure S2G
[8] = tested on: deacetylase core; test: Pull-down of deacetylase core with immobilized GPDR-ESA peptide; type: binding, mouse; conditions: streptavidin pull-down, Figure S2E top
In short: (§1)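 Biotinylated peptide (mutant ESA or acetyl-H4) was bound to streptavidin agarose for 1 h at room temperature, washed, and held in PBS/1% Triton X-100. Beads (30 μl) took 2 μg GST-fused or His-tagged protein for 2 h at room temperature. Beads were washed with PBS/1% Triton/200 mM NaCl and eluted in β-ME SDS buffer at 95 °C for 10 min. Blots ran on 4–12% SDS-PAGE; biotin-only beads were the control.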

[9] = biological target: T1, Sirt1; test: Lineweaver-Burk kinetics of Sirt1; type: biochemical; conditions: against both Ac-H4 and NAD+; Lineweaver-Burk plot
In short: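 His-Sirt1 (2 μg) was pre-incubated 5 min at room temperature in HEPES pH 7.0 buffer with mutant ESA peptide at 0, 60, 120 or 240 μM. Ac-K16 H4 fluorogenic dipeptide was varied at 500 μM NAD+, or NAD+ was varied at 100 μM substrate. Reactions ran 25 min at 37 °C and were stopped with nicotinamide developer; ex 355/em 460 nm, no-NAD+ blank subtracted. Triplicates. Kis/Kii came from a double-reciprocal noncompetitive model fit, Km from the same analysis, kcat from a Michaelis–Menten fit.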

[10] = biological target: T2, Sirt1 deacetylase core (Core, a.a. 184-510) (mouse, UniProt Q923E4 184-510); test: pull-down
T2 sequence (looked up): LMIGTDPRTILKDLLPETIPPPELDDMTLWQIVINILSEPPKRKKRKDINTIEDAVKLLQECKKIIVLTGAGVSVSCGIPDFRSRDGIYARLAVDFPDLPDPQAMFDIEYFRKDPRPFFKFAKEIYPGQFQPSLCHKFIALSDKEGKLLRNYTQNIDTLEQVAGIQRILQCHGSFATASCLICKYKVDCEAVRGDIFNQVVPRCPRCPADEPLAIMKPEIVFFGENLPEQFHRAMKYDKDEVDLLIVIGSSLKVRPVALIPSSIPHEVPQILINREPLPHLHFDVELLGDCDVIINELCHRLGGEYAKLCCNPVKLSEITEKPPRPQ

[11] = tested on: GST-Ac-p53; test: Pull-down of Sirt1 / core fragments with GST-Ac-p53; type: binding; conditions: in vitro pull-down
In short: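 In vitro pull-downs with GST-Ac-p53 or GST alone as negative control. Recombinant Flag-tagged full-length or ΔESA (a.a. 631-655 deleted) Sirt1 pulled down with anti-Flag, bound GST-Ac-p53 detected by GST immunoblot, and Sirt1 shown by Coomassie. Alternatively, core (a.a. 184-510) or Core-ESA with GST-Ac-p53 (2 μg each) in GST pull-down, bound core detected by Sirt1 immunoblot.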

[12] = tested on: Ac-H4; test: Interaction of Sirt1 with Ac-H4 purified from Hela cells; type: binding; conditions: Figure S3A
[13] = tested on: p53; test: Deacetylation of p53 in transfected H1299 cells; type: cell-based; conditions: co-transfected with p53
In short: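 H1299 cells were transiently co-transfected with a p53 vector and a WT or ΔESA Sirt1 vector; empty vector was the negative control. Acetylated p53 was detected by immunoblot with an acetyl-K382-specific antibody.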

[14] = tested on: Flag-p65 (NF-κB); test: Co-immunoprecipitation of Sirt1 with Flag-p65 in Hela cells; type: cell-based; conditions: V5-tagged Sirt1
In short: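 Transient co-transfection of HeLa cells with Flag-NF-κB p65 plus V5-tagged full-length or ΔESA Sirt1. p65 was pulled down with anti-Flag, and bound Sirt1 was detected by anti-V5 immunoblot alongside input levels.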

[15] = tested on: p53 target genes p21, PUMA and Bim; test: Expression of p53 target genes in H1299 cells; type: cell-based; conditions: co-expressed p53
In short: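 H1299 cells transiently co-transfected with a p53 expression vector and a WT or ΔESA Sirt1 expression vector; empty vector as control. Levels of the p53-activated genes p21, PUMA and Bim were then visualized.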

[16] = tested on: Ac-H3; test: Interaction of Sirt1 with Ac-H3 purified from Hela cells; type: binding; conditions: Figure S3A
[17] = tested on: native Ac-histone H3; test: Deacetylation of native Ac-histone H3 by recombinant Sirt1; type: biochemical
[18] = Pull-down of GST fusion proteins with immobilized GPDR-ESA peptide; type: binding; conditions: Figure S2F
In short: as §1

GST-LZ: LZ domain of DBC1 (a.a. 243-264) fused to GST (LQRRYRSLLVPSDFLSVHLSWL; also: fused to GST, end not given here)
relative strength of interaction with deacetylase core [1]: stronger than the ESA-deacetylase core interaction
reduction of Sirt1 deacetylase activity [2]: significantly reduced Sirt1 deacetylase activity
inhibition of ESA-deacetylase core interaction [3]: prevented the ESA-deacetylase core interaction

GPDR: Sirt1 with a double mutation G644P and D650R
fold reduction of Sirt1 activity [4]: ~10 fold
deacetylase activity against Ac-p53 [5]: very little deacetylase activity

GPDR-ESA peptide: ESA peptide containing a mutation of two residues, G644P and D650R (GPDR) (QYLFVPPNRYIFHPAEVYSRSEDDV; also: biotinylated, position not given here)
effect on Sirt6 activity [6]: had no effect on Sirt6 activity
inhibition of Sirt1 activity against Ac-p53 [7]: also inhibited Sirt1 activity against Ac-p53
binding to deacetylase core [8]: also bound to the deacetylase core
mode of inhibition [9]: noncompetitive inhibitor
inhibition of ESA-deacetylase core interaction [3]: ESA-deacetylase core interaction was inhibited

B1: GST-ESA (ESA fused to GST) (domain or fragment, mouse, UniProt Q923E4 631-655, looked up)
chain: QYLFVPPNRYIFHGAEVYSDSEDDV
binding result [10]: binds

B2: ΔESA Sirt1: Sirt1 with the 25 a.a. ESA region (a.a. 631-655) deleted (protein)
chain: MADEVALALQAAGSPSAAAAMEAASQPADEPLRKRPRRDGPGLGRSPGEPSAAVAPAAAGCEAASAAAPAALWREAAGAAASAEREAPATAVAGDGDNGSGLRREPRAADDFDDDEGEEEDEAAAAAAAAAIGYRDNLLLTDGLLTNGFHSCESDDDDRTSHASSSDWTPRPRIGPYTFVQQHLMIGTDPRTILKDLLPETIPPPELDDMTLWQIVINILSEPPKRKKRKDINTIEDAVKLLQECKKIIVLTGAGVSVSCGIPDFRSRDGIYARLAVDFPDLPDPQAMFDIEYFRKDPRPFFKFAKEIYPGQFQPSLCHKFIALSDKEGKLLRNYTQNIDTLEQVAGIQRILQCHGSFATASCLICKYKVDCEAVRGDIFNQVVPRCPRCPADEPLAIMKPEIVFFGENLPEQFHRAMKYDKDEVDLLIVIGSSLKVRPVALIPSSIPHEVPQILINREPLPHLHFDVELLGDCDVIINELCHRLGGEYAKLCCNPVKLSEITEKPPRPQKELVHLSELPPTPLHISEDSSSPERTVPQDSSVIATLVDQATNNNVNDLEVSESSCVEEKPQEVQTSRNVENINVENPDFKAVGSSTADKNERTSVAETVRKCWPNRLAKEQISKRLEGNLSSSSCGSNSDSGTCQSPSLEEPLEDESEIEEFYNGLEDDTERPECAGGSGFGADGGDQEVVNEAIATRQELTDVNYPSDKS
modifications: left off: V5, end not stated, kept
binding to GST-Ac-p53 [11]: bound poorly to GST-Ac-p53 compared to full-length Sirt1
interaction with Ac-H4 [12]: significantly weakened the interaction
deacetylation of p53 in vivo [13]: WT Sirt1, but not ΔESA Sirt1, was able to deacetylate p53
co-immunoprecipitation with Flag-p65 [14]: did so very poorly
suppression of p53 target gene expression [15]: failed to suppress the expression of p53 target genes
interaction with Ac-H3 [16]: significantly weakened the interaction
deacetylase activity against Ac-p53 [5]: did not have any deacetylase activity
deacetylase activity against native Ac-histone H3 [17]: did not have any deacetylase activity

B3: GST-Sirtuin domain: GST fused to Sirtuin domain (a.a. 236-490) (protein)
chain: EDAVKLLQECKKIIVLTGAGVSVSCGIPDFRSRDGIYARLAVDFPDLPDPQAMFDIEYFRKDPRPFFKFAKEIYPGQFQPSLCHKFIALSDKEGKLLRNYTQNIDTLEQVAGIQRILQCHGSFATASCLICKYKVDCEAVRGDIFNQVVPRCPRCPADEPLAIMKPEIVFFGENLPEQFHRAMKYDKDEVDLLIVIGSSLKVRPVALIPSSIPHEVPQILINREPLPHLHFDVELLGDCDVIINELCHRLGGEYA
modifications: left off: GST, end not stated, kept
binding to immobilized GPDR-ESA peptide [18]: bound to the GPDR-ESA peptide
